Experimental data pooled from the literature.
Protocols differ between the studies behind these lines.

Compound | tested on | test | system | setting | measurement | value
Cc1ncc2n1-c1ccc(Cl)cc1C(c1ccccc1F)=NC2 |  | metabolic stability | dog, hepatocytes |  | half-life | 0.616 h
COC(=O)C=Cc1ccc(OC(C)=O)c(OC(C)=O)c1 | HaCaT | cell growth or viability, MTT |  | 24 h | CC50 | 201 µM
O=C(O)CCCOc1ccc(F)cc1-c1cc(-c2ccccc2C(F)(F)F)n(-c2ccccc2)n1 |  | general toxicity | rat | intravenous, 25 µg/kg, single dose | NOAEL | ≥ 0.025 mg/kg
Cc1ccc2cc(N3CCC4(O)C(=O)c5cc(C)c(C)cc5N=C34)ccc2n1 (centres unmarked) |  | general toxicity | rat | intravenous, multiple doses | NOAEL | ≥ 20 mg/kg
COc1cc(C2C3=C(COC3=O)N(CCO)c3cc4c(cc32)CCC4)cc(OC)c1OC (centres unmarked) |  | general toxicity | female Sprague-Dawley rat | intraperitoneal, single dose | MTD | ≥ 400 mg/kg
CC(C)CC(=O)OC[C@H]1O[C@@](C#N)(c2ccc3c(N)ncnn23)[C@H](O)[C@@H]1O |  | metabolic stability | dog, plasma | 5 µM | half-life | > 3.1 h
CC(=O)c1c(C)c2cnc(Nc3ccc(C4CCN(CCS(C)(=O)=O)CC4)cn3)nc2n(C2CCCC2)c1=O |  | metabolic stability | dog, liver S9 |  | half-life | 1.72 h
CC(=O)Oc1ccc(C=CC(=O)O)cc1OC(C)=O | HaCaT | cell growth or viability, MTT |  | 24 h | CC50 | > 250 µM
